# Measurements reported in ChEMBL document CHEMBL1157378, “Role for cell density in antifungal drug resistance in Candida albicans biofilms” (2007).
# Experiments:
# Assay type in all cases: functional
# Candida albicans [1] = experiment: Antimicrobial activity against Candida albicans FH1 at planktonic cell density of 10^3 cells/ml after 48 hrs by XTT assay; conditions: FH1, 48 h
# Method in brief: (§1)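 YNB-grown yeast (50 mM glucose, room temperature, shaken, to ~2 x 10^8 cells/ml) washed into MOPS-buffered RPMI 1640 with L-glutamine and set to the stated density. Exposed to twofold serial drug dilutions (1,024 to 0.0313 µg/ml) at 37°C, 48 h (caspofungin 24 h), with drug-free controls. Read-out: XTT (0.5 g/liter) plus 1 µM menadione, formazan at 490 nm.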
# Candida albicans [2] = experiment: Antimicrobial activity against Chk1 deficient Candida albicans CHK21 dissociated biofilms at cell density of 10^3 cells/ml after 48 hrs by XTT assay; conditions: CHK21, 48 h
# Method in brief: (§2)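 Polystyrene-well biofilms (48 h, 37°C) washed, then broken up in 100 µl RPMI by scraping and aspiration. Cells used undiluted (about 2 x 10^8 cells/ml equivalent) or adjusted by A600 against a hemacytometer-calibrated yeast standard curve. Drug exposure at 37°C for 48 h (caspofungin 24 h), then XTT/menadione read at 490 nm.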
# Candida albicans [3] = experiment: Antimicrobial activity against Candida albicans GDH2346 at planktonic cell density of 10^3 cells/ml after 48 hrs by XTT assay; conditions: GDH2346, 48 h; method in brief: as §1
# Candida albicans [4] = experiment: Antimicrobial activity against Candida albicans GDH2346 dissociated biofilms at cell density of 10^3 cells/ml after 48 hrs by XTT assay; conditions: GDH2346, 48 h; method in brief: as §2
# Candida albicans [5] = experiment: Antimicrobial activity against Candida albicans SC5314 biofilms upto 12 hrs by XTT assay; conditions: SC5314, 12 h
# Method in brief: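 SC5314 biofilm development followed over 72 h in polystyrene wells. At intervals the developing biofilm was exposed to fluconazole or amphotericin B, and metabolic activity was read by XTT/menadione reduction at 490 nm.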
# Candida albicans [6] = experiment: Antimicrobial activity against fluconazole-resistant Candida albicans FH5 at planktonic cell density of 10^8 cells/ml after 48 hrs by XTT assay; conditions: FH5, 48 h; method in brief: as §1
# Candida albicans [7] = experiment: Antimicrobial activity against Cdr1, Cdr2 and Mdr1 deficient Candida albicans DSY1050 at planktonic cell density of 10^3 cells/ml after 48 hrs by XTT assay; conditions: DSY1050, 48 h; method in brief: as §1
# Candida albicans [8] = experiment: Antimicrobial activity against Chk1 deficient Candida albicans CHK21 at planktonic cell density of 10^8 cells/ml after 48 hrs by XTT assay; conditions: CHK21, 48 h; method in brief: as §1
# Candida albicans [9] = experiment: Antimicrobial activity against Candida albicans GDH2346 at planktonic cell density of 10^8 cells/ml after 48 hrs by XTT assay; conditions: GDH2346, 48 h; method in brief: as §1
# Candida albicans [10] = experiment: Antimicrobial activity against Cdr1, Cdr2 and Mdr1 deficient Candida albicans DSY1050 intact biofilms after 48 hrs by XTT assay; conditions: DSY1050, 48 h
# Method in brief: (§3)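 Biofilm seeded at 1 x 10^6 cells/ml in RPMI in polystyrene microtiter wells and grown 48 h at 37°C in a moist chamber. Washed once and drug added to the same well (twofold dilutions, 1,024 to 0.0313 µg/ml) for 48 h at 37°C (caspofungin 24 h). Read-out: XTT/menadione reduction at 490 nm.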
# Candida albicans [11] = experiment: Antimicrobial activity against Candida albicans FH1 intact biofilms after 48 hrs by XTT assay; conditions: FH1, 48 h; method in brief: as §3
# Candida albicans [12] = experiment: Antimicrobial activity against Chk1 deficient Candida albicans CHK21 dissociated biofilms at cell density of 10^8 cells/ml after 48 hrs by XTT assay; conditions: CHK21, 48 h; method in brief: as §2
# Candida albicans [13] = experiment: Antimicrobial activity against Candida albicans SC5314 at planktonic cell density of 10^3 cells/ml after 48 hrs by XTT assay; conditions: SC5314, 48 h; method in brief: as §1
# Candida albicans [14] = experiment: Antimicrobial activity against Cdr1, Cdr2 and Mdr1 deficient Candida albicans DSY1050 at planktonic cell density of 10^8 cells/ml after 48 hrs by XTT assay; conditions: DSY1050, 48 h; method in brief: as §1
# Candida albicans [15] = experiment: Antimicrobial activity against Candida albicans FH1 dissociated biofilms at cell density of 10^3 cells/ml after 48 hrs by XTT assay; conditions: FH1, 48 h; method in brief: as §2
# Candida albicans [16] = experiment: Antimicrobial activity against fluconazole-resistant Candida albicans FH5 dissociated biofilms at cell density of 10^3 cells/ml after 48 hrs by XTT assay; conditions: FH5, 48 h; method in brief: as §2
# Candida albicans [17] = experiment: Antimicrobial activity against Candida albicans assessed as cell viability at cell density of 2 x 10^4 cells/ml preincubated for 1 hr
# Candida albicans [18] = experiment: Antimicrobial activity against Chk1 deficient Candida albicans CHK21 at planktonic cell density of 10^3 cells/ml after 48 hrs by XTT assay; conditions: CHK21, 48 h; method in brief: as §1
# Candida albicans [19] = experiment: Antimicrobial activity against Candida albicans FH1 dissociated biofilms at cell density of 10^8 cells/ml after 48 hrs by XTT assay; conditions: FH1, 48 h; method in brief: as §2
# Candida albicans [20] = experiment: Antimicrobial activity against Cdr1, Cdr2 and Mdr1 deficient Candida albicans DSY1050 dissociated biofilms at cell density of 10^3 cells/ml after 48 hrs by XTT assay; conditions: DSY1050, 48 h; method in brief: as §2
# Candida albicans [21] = experiment: Antimicrobial activity against Candida albicans FH1 at planktonic cell density of 10^8 cells/ml after 48 hrs by XTT assay; conditions: FH1, 48 h; method in brief: as §1
# Candida albicans [22] = experiment: Antimicrobial activity against fluconazole-resistant Candida albicans FH5 intact biofilms after 48 hrs by XTT assay; conditions: FH5, 48 h; method in brief: as §3
# Candida albicans [23] = experiment: Antimicrobial activity against Candida albicans GDH2346 intact biofilms after 48 hrs by XTT assay; conditions: GDH2346, 48 h; method in brief: as §3
# Candida albicans [24] = experiment: Antimicrobial activity against fluconazole-resistant Candida albicans FH5 dissociated biofilms at cell density of 10^8 cells/ml after 48 hrs by XTT assay; conditions: FH5, 48 h; method in brief: as §2
# Candida albicans [25] = experiment: Antimicrobial activity against Cdr1, Cdr2 and Mdr1 deficient Candida albicans DSY1050 dissociated biofilms at cell density of 10^8 cells/ml after 48 hrs by XTT assay; conditions: DSY1050, 48 h; method in brief: as §2
# Candida albicans [26] = experiment: Antimicrobial activity against fluconazole-resistant Candida albicans FH5 at planktonic cell density of 10^3 cells/ml after 48 hrs by XTT assay; conditions: FH5, 48 h; method in brief: as §1
# Candida albicans [27] = experiment: Antimicrobial activity against Candida albicans GDH2346 dissociated biofilms at cell density of 10^8 cells/ml after 48 hrs by XTT assay; conditions: GDH2346, 48 h; method in brief: as §2
# Candida albicans [28] = experiment: Antimicrobial activity against Chk1 deficient Candida albicans CHK21 intact biofilms after 48 hrs by XTT assay; conditions: CHK21, 48 h; method in brief: as §3
# Candida albicans [29] = experiment: Antimicrobial activity against Candida albicans SC5314 dissociated biofilms at cell density of 10^8 cells/ml after 48 hrs by XTT assay; conditions: SC5314, 48 h; method in brief: as §2
# Candida albicans [30] = experiment: Antimicrobial activity against Candida albicans SC5314 intact biofilms after 48 hrs by XTT assay; conditions: SC5314, 48 h; method in brief: as §3
# Candida albicans [31] = experiment: Antimicrobial activity against Candida albicans SC5314 at planktonic cell density of 10^8 cells/ml after 48 hrs by XTT assay; conditions: SC5314, 48 h; method in brief: as §1
# Candida albicans [32] = experiment: Antimicrobial activity against Candida albicans SC5314 dissociated biofilms at cell density of 10^3 cells/ml after 48 hrs by XTT assay; conditions: SC5314, 48 h; method in brief: as §2
# Candida albicans [33] = experiment: Antimicrobial activity against Candida albicans SC5314 biofilms after 24 hrs by XTT assay; conditions: SC5314, 24 h
# Method in brief: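 Intact biofilms formed from 1 x 10^6 cells/ml in RPMI in polystyrene microtiter wells, 48 h at 37°C in a moist chamber, then washed once and covered with 100 µl RPMI. A twofold drug series was added in the same well for 24 h at 37°C. Metabolic activity was read by XTT (0.5 g/liter, 1 µM menadione, up to 2 h) at 490 nm.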
smiles,measurement,setting,value
C[C@@H]1[C@H](O)[C@@H](C)/C=C/C=C/C=C/C=C/C=C/C=C/C=C/[C@H](O[C@@H]2O[C@H](C)[C@@H](O)[C@H](N)[C@@H]2O)C[C@@H]2O[C@](O)(C[C@@H](O)C[C@@H](O)[C@H](O)CC[C@@H](O)C[C@@H](O)CC(=O)O[C@H]1C)C[C@H](O)[C@H]2C(=O)O [AMPHOTERICIN B],MIC80,Candida albicans [1],0.125 µg/mL
same,MIC80,Candida albicans [2],0.25 µg/mL
same,MIC80,Candida albicans [3],0.125 µg/mL
same,MIC80,Candida albicans [4],0.5 µg/mL
same,MIC80,Candida albicans [5],0.125 µg/mL
same,MIC80,Candida albicans [6],> 32 µg/mL
same,MIC80,Candida albicans [7],0.25 µg/mL
same,MIC80,Candida albicans [8],> 32 µg/mL
same,MIC80,Candida albicans [9],> 32 µg/mL
same,MIC80,Candida albicans [10],> 32 µg/mL
same,MIC80,Candida albicans [11],> 32 µg/mL
same,MIC80,Candida albicans [12],> 32 µg/mL
same,MIC80,Candida albicans [13],0.125 µg/mL
same,MIC80,Candida albicans [14],> 32 µg/mL
same,MIC80,Candida albicans [15],0.125 µg/mL
same,MIC80,Candida albicans [16],0.25 µg/mL
same,Activity,Candida albicans [17],80%
same,MIC80,Candida albicans [18],0.125 µg/mL
same,MIC80,Candida albicans [19],> 32 µg/mL
same,MIC80,Candida albicans [20],0.25 µg/mL
same,MIC80,Candida albicans [21],> 32 µg/mL
same,MIC80,Candida albicans [22],> 32 µg/mL
same,MIC80,Candida albicans [23],32 µg/mL
same,MIC80,Candida albicans [24],> 32 µg/mL
same,MIC80,Candida albicans [25],> 32 µg/mL
same,MIC80,Candida albicans [26],0.25 µg/mL
same,MIC80,Candida albicans [27],> 32 µg/mL
same,MIC80,Candida albicans [28],> 32 µg/mL
same,MIC80,Candida albicans [29],> 32 µg/mL
same,MIC80,Candida albicans [30],> 32 µg/mL
same,MIC80,Candida albicans [31],> 32 µg/mL
same,MIC80,Candida albicans [32],0.5 µg/mL
same,MIC80,Candida albicans [33],> 8 µg/mL
